Reference: ChEMBL document CHEMBL1921722, “In vitro and in vivo evaluation of select kahalalide F analogs with antitumor and antifungal activities” (Bioorg Med Chem, 2011)
The source made the active and inactive calls.

Legend:
OVCAR-8 [1] = experiment: Cytotoxicity against human OVCAR8 cells assessed as cell growth at 8 nM by sulforhodamine B assay relative to control; assay type: functional; conditions: read-out: Activity
A549 [2] = experiment: Cytotoxicity against human A549 cells assessed as cell growth at 80 uM by sulforhodamine B assay relative to control; assay type: functional; conditions: read-out: Activity
In short: (§1)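 Run at NCI in the DTP 60-cell-line human tumor panel by standard procedure. Compounds were first screened at a single concentration, then tested at five tenfold-spaced concentrations. GI50 is the concentration reducing treated-cell growth to half that of untreated controls; TGI is the concentration completely halting growth.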

HCT-116 [3] = experiment: Cytotoxicity against human HCT116 cells assessed as cell growth at 80 nM by sulforhodamine B assay relative to control; assay type: functional; conditions: read-out: Activity
NCI-H226 [4] = experiment: Cytotoxicity against human NCI-H226 cells by sulforhodamine B assay; assay type: functional
In short: (§2)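 NCI Developmental Therapeutics Program 60-cell-line human tumor panel screen, run at NCI. A single-concentration pre-screen was followed by a five-concentration dose-response in 10-fold steps. GI50 is the concentration that reduces growth of treated cells to half that of untreated control cells. TGI is the concentration that completely halts growth.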

Malme-3M [5] = experiment: Cytotoxicity against human MALME-3M cells assessed as cell growth at 800 nM by sulforhodamine B assay relative to control; assay type: functional; conditions: read-out: Activity
M14 = experiment: Cytotoxicity against human M14 cells by sulforhodamine B assay; assay type: functional; in short: as §2
SR = experiment: Cytotoxicity against human SR cells assessed as cell growth at 8 nM by sulforhodamine B assay relative to control; assay type: functional; conditions: read-out: Activity
IGROV-1 = experiment: Cytotoxicity against human IGROV1 cells assessed as cell growth at 8 nM by sulforhodamine B assay relative to control; assay type: functional; conditions: read-out: Activity
SF-268 = experiment: Cytotoxicity against human SF268 cells assessed as cell growth at 80 nM by sulforhodamine B assay relative to control; assay type: functional; conditions: read-out: Activity
NCI-H226 [6] = experiment: Cytotoxicity against human NCI-H226 cells assessed as cell growth at 8 nM by sulforhodamine B assay relative to control; assay type: functional; conditions: read-out: Activity
OVCAR-3 [7] = experiment: Cytotoxicity against human OVCAR3 cells by sulforhodamine B assay; assay type: functional; in short: as §2
COLO 205 = experiment: Antitumor activity against human COLO205 cells xenografted in mouse assessed as tumor cell killing at 4.7 mg/kg, ip qd for 4 days by MTT assay; assay type: functional, organism-based; parameters: dose 4.7 mg/kg
In short: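 Hollow-fiber assay in mice. Tumor lines were grown in RPMI-1640 with 10% FBS and 2 mM glutamine. Cells at 2 × 10^6 cells/ml were loaded into 1 mm PVDF fibers (500,000 Da cutoff), heat-sealed at 2 cm and held 24–48 h at 37 °C, 5% CO2 before implantation. Compound was given IP. Fibers were collected the day after the fourth treatment for MTT (OD 540 nm, group means). A ≥50% cut in percent net growth versus vehicle counted as positive.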

DU-145 = experiment: Cytotoxicity against human DU145 cells assessed as cell growth at 8 nM by sulforhodamine B assay relative to control; assay type: functional; conditions: read-out: Activity; in short: as §1
NCI-H226 [8] = experiment: Cytotoxicity against human NCI-H226 cells assessed as cell growth at 80 nM by sulforhodamine B assay relative to control; assay type: functional; conditions: read-out: Activity
NCI-H460 = experiment: Cytotoxicity against human NCI-H460 cells assessed as cell growth at 80 nM by sulforhodamine B assay relative to control; assay type: functional; conditions: read-out: Activity
SW-620 [9] = experiment: Cytotoxicity against human SW620 cells assessed as cell growth at 8 nM by sulforhodamine B assay relative to control; assay type: functional; conditions: read-out: Activity
NCI-H322M [10] = experiment: Cytotoxicity against human NCI-H322M cells assessed as cell growth at 80 uM by sulforhodamine B assay relative to control; assay type: functional; conditions: read-out: Activity
KM12 = experiment: Cytotoxicity against human KM12 cells by sulforhodamine B assay; assay type: functional; in short: as §2
HCT-116 [11] = experiment: Cytotoxicity against human HCT116 cells assessed as cell growth at 8 nM by sulforhodamine B assay relative to control; assay type: functional; conditions: read-out: Activity
HCT-15 [12] = experiment: Cytotoxicity against human HCT15 cells assessed as cell growth at 80 nM by sulforhodamine B assay relative to control; assay type: functional; conditions: read-out: Activity
SK-MEL-2 = experiment: Cytotoxicity against human SK-MEL-2 cells assessed as cell growth at 80 uM by sulforhodamine B assay relative to control; assay type: functional; conditions: read-out: Activity
MDA-MB-231 [13] = experiment: Cytotoxicity against human MDA-MB-231 cells assessed as cell growth at 8 nM by sulforhodamine B assay relative to control; assay type: functional; conditions: read-out: Activity
A498 = experiment: Cytotoxicity against human A498 cells assessed as cell growth at 80 nM by sulforhodamine B assay relative to control; assay type: functional; conditions: read-out: Activity; in short: as §1
786-0 = experiment: Cytotoxicity against human 786-0 cells assessed as cell growth at 8 nM by sulforhodamine B assay relative to control; assay type: functional; conditions: read-out: Activity; in short: as §1
HCC 2998 = experiment: Cytotoxicity against human HCC2998 cells assessed as cell growth at 80 nM by sulforhodamine B assay relative to control; assay type: functional; conditions: read-out: Activity
MDA-MB-435 = experiment: Cytotoxicity against human MDA-MB-435 cells by sulforhodamine B assay; assay type: functional; in short: as §2
SW-620 [14] = experiment: Cytotoxicity against human SW620 cells assessed as cell growth at 800 nM by sulforhodamine B assay relative to control; assay type: functional; conditions: read-out: Activity
Hs-578T = experiment: Cytotoxicity against human Hs578T cells by sulforhodamine B assay; assay type: functional; in short: as §2
NCI-H322M [15] = experiment: Cytotoxicity against human NCI-H322M cells assessed as cell growth at 8 nM by sulforhodamine B assay relative to control; assay type: functional; conditions: read-out: Activity
HCT-15 [16] = experiment: Cytotoxicity against human HCT15 cells assessed as cell growth at 8 nM by sulforhodamine B assay relative to control; assay type: functional; conditions: read-out: Activity
Pseudomonas aeruginosa = experiment: Antimicrobial activity against Pseudomonas aeruginosa ATCC 27853 by CLSI method; assay type: functional, organism-based
OVCAR-8 [17] = experiment: Cytotoxicity against human OVCAR8 cells assessed as cell growth at 80 uM by sulforhodamine B assay relative to control; assay type: functional; conditions: read-out: Activity
LOX IMVI = experiment: Cytotoxicity against human LOXIMVI cells assessed as cell growth at 80 uM by sulforhodamine B assay relative to control; assay type: functional; conditions: read-out: Activity
NCI/ADR-RES = experiment: Cytotoxicity against human NCI/ADR-RES cells assessed as cell growth at 80 nM by sulforhodamine B assay relative to control; assay type: functional; conditions: read-out: Activity
Malme-3M [18] = experiment: Cytotoxicity against human MALME-3M cells assessed as cell growth at 80 uM by sulforhodamine B assay relative to control; assay type: functional; conditions: read-out: Activity
OVCAR-3 [19] = experiment: Cytotoxicity against human OVCAR3 cells assessed as cell growth at 80 uM by sulforhodamine B assay relative to control; assay type: functional; conditions: read-out: Activity
U-251 = experiment: Cytotoxicity against human U251 cells assessed as cell growth at 8 nM by sulforhodamine B assay relative to control; assay type: functional; conditions: read-out: Activity
MDA-MB-231 [20] = experiment: Cytotoxicity against human MDA-MB-231 cells assessed as cell growth at 8 uM by sulforhodamine B assay relative to control; assay type: functional; conditions: read-out: Activity
A549 [21] = experiment: Cytotoxicity against human A549 cells by sulforhodamine B assay; assay type: functional; in short: as §1

Structure (SMILES): C/C=C1\NC(=O)[C@H](Cc2ccccc2)NC(=O)[C@@H](C(C)C)NC(=O)[C@@H]([C@@H](C)CC)NC(=O)[C@H](NC(=O)[C@H](NC(=O)[C@H](CCCNCc2ccc(F)c(C)c2)NC(=O)[C@H]2CCCN2C(=O)[C@H](NC(=O)[C@@H](NC(=O)[C@@H](NC(=O)[C@H](NC(=O)CCCC(C)C)C(C)C)[C@@H](C)O)C(C)C)C(C)C)[C@@H](C)CC)[C@@H](C)OC(=O)[C@H](C(C)C)NC1=O
- growth at 0.008 µM (OVCAR-8 [1]): 107%
- growth at 80 µM (A549 [2]): 1%
- growth at 0.08 µM (HCT-116 [3]): 96%
- GI50 (NCI-H226 [4]): 1480 nM
- TGI (NCI-H226 [4]; read-out: pTGI (converted)): 3020 nM
- growth at 0.8 µM (Malme-3M [5]): 102%
- GI50 (M14): 1350 nM
- TGI (M14; read-out: pTGI (converted)): 2400 nM
- growth at 0.008 µM (SR): 90%
- growth at 0.008 µM (IGROV-1): 104%
- growth at 0.08 µM (SF-268): 99%
- growth at 0.008 µM (NCI-H226 [6]): 101%
- GI50 (OVCAR-3 [7]): 437 nM
- LC50 (OVCAR-3 [7]): 3470 nM
- TGI (OVCAR-3 [7]; read-out: pTGI (converted)): 1480 nM
- Activity (COLO 205): inactive
- growth at 0.008 µM (DU-145): 99%
- growth at 0.08 µM (NCI-H226 [8]): 109%
- growth at 0.08 µM (NCI-H460): 104%
- growth at 0.008 µM (SW-620 [9]): 99%
- growth at 80 µM (NCI-H322M [10]): -94%
- GI50 (KM12; read-out: GI50): 155 nM
- TGI (KM12; read-out: TGI): 328 nM
- GI50 (KM12; read-out: pGI50 (converted)): 155 nM
- TGI (KM12; read-out: pTGI (converted)): 331 nM
- growth at 0.008 µM (HCT-116 [11]): 98%
- growth at 0.08 µM (HCT-15 [12]): 103%
- growth at 80 µM (SK-MEL-2): -21%
- growth at 0.008 µM (MDA-MB-231 [13]): 101%
- growth at 0.08 µM (A498): 108%
- growth at 0.008 µM (786-0): 103%
- growth at 0.08 µM (HCC 2998): 105%
- GI50 (MDA-MB-435): 1150 nM
- TGI (MDA-MB-435; read-out: pTGI (converted)): 2190 nM
- growth at 0.8 µM (SW-620 [14]): 40%
- LC50 (Hs-578T): > 75900 nM
- GI50 (Hs-578T; read-out: GI50): 217 nM
- TGI (Hs-578T; read-out: TGI): 665 nM
- GI50 (Hs-578T; read-out: pGI50 (converted)): 219 nM
- TGI (Hs-578T; read-out: pTGI (converted)): 661 nM
- growth at 0.008 µM (NCI-H322M [15]): 105%
- growth at 0.008 µM (HCT-15 [16]): 100%
- Activity (Pseudomonas aeruginosa): inactive
- growth at 80 µM (OVCAR-8 [17]): 48%
- growth at 80 µM (LOX IMVI): -92%
- growth at 0.08 µM (NCI/ADR-RES): 88%
- growth at 80 µM (Malme-3M [18]): 12%
- growth at 80 µM (OVCAR-3 [19]): -90%
- growth at 0.008 µM (U-251): 96%
- growth at 8 µM (MDA-MB-231 [20]): -55%
- GI50 (A549 [21]; read-out: GI50): 167 nM
- GI50 (A549 [21]; read-out: pGI50 (converted)): 166 nM
